Screens: PubChem, The Scripps Research Institute Molecular Screening Center
HTRA1 inh: blocks human HTRA1 serine peptidase; Q92743; AID 504803; 340,000 compounds, 0.5% hits; inhibition, % at 5.96 µM; recombinant HTRA1, FP-rhodamine activity-based probe, fluorescence polarization; in the data active means inhibition above about 36%
rCAG RNA binder: r(CAG) repeat RNA binding | inhibition, % at 3 µM | TO-PRO-1 dye displacement fluorescence | 370,000 compounds, 1.3% hits | AID 651821;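 active means inhibition above the plate cutoff, the mean of all test compounds on that plate plus 3 SD, cut at about 35% in these data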;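 further: higher means more dye released from RNA so lower well fluorescence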
TCR CD3 inh: blocks the human TCR-CD3 interaction; AID 651800; TAMRA-labeled TCR probe fluorescence, biochemical; 360,000 compounds, 0.37% hits; inhibition, % at 9.4 µM; in the data active means inhibition above about 19%;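 further: recombinant mutant TCR 2C K166C tagged with TAMRA read by polarization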
ABHD4 inh: inhibits mouse alpha/beta hydrolase domain 4 | AID 720543 | Q8VD66 | inhibition, % at 8.92 µM | 370,000 compounds, 0.54% hits | purified mABHD4, FP-Rh probe fluorescence polarization;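 active means inhibition exceeding the mean over every tested compound plus 3 SD, cut at about 30% in these data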
Target sequence (Q8VD66 whole entry, looked up, the tested form may be a part): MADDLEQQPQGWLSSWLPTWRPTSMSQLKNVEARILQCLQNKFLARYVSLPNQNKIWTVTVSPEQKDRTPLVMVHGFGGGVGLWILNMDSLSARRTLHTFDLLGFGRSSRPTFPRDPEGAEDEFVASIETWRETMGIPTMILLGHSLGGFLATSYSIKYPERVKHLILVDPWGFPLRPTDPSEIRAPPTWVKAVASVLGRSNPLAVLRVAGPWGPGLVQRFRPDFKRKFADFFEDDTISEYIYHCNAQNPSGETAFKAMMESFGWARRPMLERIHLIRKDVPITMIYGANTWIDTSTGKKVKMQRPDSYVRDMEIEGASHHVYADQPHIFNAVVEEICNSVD
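Test system: mABHD4 protein | Buffer or medium: HEPES pH 7.0 buffer, 150 mM NaCl, 0.01% Pluronic F-127 | Probe or stimulus: FP-Rh fluorescent activity-based probe, added after compound pre-incubation | Timing: Pre-incubation 45 min, probe exposure 60 min, at 25 °C | Technique: Fluorescence polarization, excitation 525 nm, emission 598 nm, BODIPY TMR filters | Repeats: Single well per compound (singlicate)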
SIAE primary: inhibitors of human sialic acid acetylesterase SIAE. Q9HAT2. SIAE FP-Rh probe binding, fluorescence polarization. inhibition, % at 9.66 µM. 370,000 compounds, 0.69% hits;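 active means inhibition above a cutoff: mean of compounds within the control limits plus 3 SD of those, cut at about 17% in these data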
PRMT1 FP inh: inhibitors of human PRMT1; 370,000 compounds, 1.3% hits; inhibition, % at 2.79 µM; recombinant PRMT1, activity-based probe fluorescence polarization; Q99873;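 active means inhibition above about 21% made by adding two undisclosed values, limit read from the data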
Target sequence (Q99873 whole entry, looked up): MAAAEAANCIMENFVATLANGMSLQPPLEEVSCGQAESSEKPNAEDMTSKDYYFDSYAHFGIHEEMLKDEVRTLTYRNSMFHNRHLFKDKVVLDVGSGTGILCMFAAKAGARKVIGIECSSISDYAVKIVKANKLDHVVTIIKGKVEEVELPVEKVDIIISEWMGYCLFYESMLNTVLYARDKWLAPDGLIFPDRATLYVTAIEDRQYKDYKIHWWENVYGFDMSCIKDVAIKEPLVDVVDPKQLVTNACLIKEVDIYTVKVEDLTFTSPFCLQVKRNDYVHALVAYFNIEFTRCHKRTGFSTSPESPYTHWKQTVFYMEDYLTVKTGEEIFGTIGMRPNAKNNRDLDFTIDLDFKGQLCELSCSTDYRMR
PRMT1 confirm: confirmation of human PRMT1 inhibitors. shares compounds with PRMT1 FP inh. recombinant His-PRMT1, activity-based probe fluorescence polarization. inhibition, % at 2.79 µM. 3,300 compounds, 42% hits. AID 687036;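 active means mean inhibition across replicates above the hit cutoff derived for the earlier primary screen, cut at about 22% in these data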
Large screens that a line does not name were inactive (follow-up assays come after a bar, where shown). Rows were chosen to be rich in hits. Some 3.5% of all compounds tested hit in one or more screens of this group.

C=CCN(C(=O)[C@@H](C1CC1)[C@@H](O)c1ccc2ccccc2c1)c1ccccc1	none (no result: HTRA1 inh, TCR CD3 inh)
Clc1ccc(-c2nnc3n2N=C(c2ccc(-c4ccccc4)cc2)CS3)cc1	none (no result: HTRA1 inh, TCR CD3 inh)
CCOc1cc(/C=C2\C(=O)N(Cc3ccco3)C(C)=C2C(=O)OC)ccc1O	PRMT1 FP inh 45.5 | PRMT1 confirm inactive
COc1ccc(CCNC(=O)CSc2ccc(NC(C)=O)cc2)cc1OC	PRMT1 FP inh 25 | PRMT1 confirm 31
COc1ccc(S[C@]2(C(=O)N3CCOCC3)CC(=O)N(c3ccc(OC)cc3)[C@@H]2c2ccc(OC)cc2)cc1	none (no result: HTRA1 inh, TCR CD3 inh)
O=C1C(NC(=O)N2c3ccccc3C=Cc3ccccc32)CCCCN1Cc1ccc(Cl)cc1 (stereo unspecified)	none (no result: HTRA1 inh, TCR CD3 inh)
Cc1ccc(S(=O)(=O)N2[C@@H](c3ccccc3)C(C(=O)O)=CC[C@H]2c2cccc(Cl)c2)cc1	none
COc1cccc(Nc2n[nH]c(=S)s2)c1	PRMT1 FP inh 43.0 | PRMT1 confirm 35.9
COC(=O)[C@H]1C[C@@]2(N3CCCCC3)c3ccccc3N[C@H]2N1S(=O)(=O)c1ccc(C)cc1	none (no result: HTRA1 inh, TCR CD3 inh)
COc1ccc(/C=C2/SC(=S)N(CCC(=O)O)C2=O)cc1	none
COc1ccc(Cc2c(-c3ccco3)nc3ccc(Br)cn23)c(C)c1	PRMT1 FP inh 31 (no result: HTRA1 inh) | PRMT1 confirm inactive
CN(C)CCn1nnnc1SCC1=C(C(=O)O)N2C(=O)[C@@H](NC(=O)Cc3csc(N)n3)[C@H]2SC1	PRMT1 FP inh 46 | PRMT1 confirm inactive
CC(C)(C)c1ccc(CC(=O)N2CCC2(C)C(=O)NS(=O)(=O)c2ccc(C#N)cc2)cc1 (stereo unspecified)	none (no result: HTRA1 inh)
Cc1nnc(SCC2=C(C(=O)O)N3C(=O)C(NC(=O)Cn4nc(C(F)F)c(Cl)c4C)C3SC2)s1 (stereo unspecified)	PRMT1 FP inh 28 | PRMT1 confirm 39
O=C(CSc1ccc(-c2ccco2)nn1)c1ccccc1	PRMT1 FP inh 28.2 | PRMT1 confirm inactive
C#CCNC(=O)C[C@H]1C[C@@]2(C(=O)OC)C(=C[C@H](C(C)(C)C)O[C@@H]2C)N(Cc2cccc3ccccc23)C1=O	none (no result: HTRA1 inh, TCR CD3 inh)
COC(=O)c1ccc(Cn2ccc3ccc(-c4ccc5ccn(C(=O)c6cccc(OC)c6)c5c4)cc32)cc1	none (no result: HTRA1 inh, TCR CD3 inh)
COC(=O)c1ccccc1S(=O)(=O)N(Cc1ccco1)Cc1cc2cc(OC)ccc2[nH]c1=O	PRMT1 FP inh 29.8 | PRMT1 confirm inactive
Cc1ccc(S(=O)(=O)CCC(=O)c2ccc(O)cc2O)cc1	PRMT1 FP inh 35 | PRMT1 confirm inactive
Cc1ccc(C2C3=C(CC(C)(C)CC3=O)Nc3[nH]c(=S)[nH]c(=O)c32)cc1 (stereo unspecified)	PRMT1 FP inh 52 | PRMT1 confirm inactive
COC(=O)[C@]12C[C@H](CC(=O)N3CCSCC3)C(=O)N(Cc3ccco3)C1=C[C@H](C(C)(C)C)O[C@@H]2C	none (no result: HTRA1 inh, TCR CD3 inh)
COc1ccccc1Nc1n[nH]c(=S)s1	PRMT1 FP inh 47.2 | PRMT1 confirm inactive
Cc1cc(C(F)F)n2ncc(C(=O)NCCc3ccccc3Cl)c2n1	none
COc1ccc(NC(=O)/C=C/C(=O)O)c([N+](=O)[O-])c1	PRMT1 FP inh 42.6 | PRMT1 confirm inactive
O=C(CSc1nccc(=O)[nH]1)Nc1ccc(F)c(Cl)c1	PRMT1 FP inh 42 | PRMT1 confirm 30
CCOC(=O)c1c(NC(C)=O)sc2c1CCN(Cc1ccccc1)C2	none
CCN(CC)CCSc1nc(O)c(-c2ccccc2)c(=O)n1-c1ccccc1	PRMT1 FP inh 25 | PRMT1 confirm inactive
O=C(NCCc1ccccc1F)c1ccc2c(c1)ncn2C1CCCCC1	none (no result: HTRA1 inh, TCR CD3 inh)
CCOC(=O)C1CCCN(C2CC(=O)N(c3ccccc3)C2=O)C1 (stereo unspecified)	PRMT1 FP inh 57 | PRMT1 confirm inactive
COC(=O)[C@]12C[C@H](CC(=O)NCCCN3CCCC3=O)C(=O)N(CCC3=CCCCC3)C1=C[C@H](C(C)C)O[C@@H]2C1CC1	none (no result: HTRA1 inh, TCR CD3 inh)
O=C(CC(SCCO)c1ccc(F)cc1)c1ccco1 (stereo unspecified)	PRMT1 FP inh 33.4 | PRMT1 confirm 30.4
CCC(C)N(C(=O)CN1C(=O)C2CCCCN2C(=O)c2ccccc21)C(C)CC (stereo unspecified)	none (no result: HTRA1 inh, TCR CD3 inh)
CCOC(=O)c1c(-c2ccc(OC)cc2)csc1NC(=O)CSc1ccccc1	none
Clc1ccc(-n2nnc(-c3nccs3)n2)cc1Cl	PRMT1 FP inh 37.9 | PRMT1 confirm 24.2
CC(C)(N[C@@H](Cc1ccccc1)C(=O)NCCc1c[nH]c2ccccc12)C(=O)NC1CCCCC1	none (no result: HTRA1 inh, rCAG RNA binder, TCR CD3 inh)
Cc1ccc(-c2nnc(SCC(=O)Nc3ccc(-c4nc5ccc(C)cc5s4)cc3)n2Cc2ccco2)cc1	PRMT1 FP inh 34.0 (no result: HTRA1 inh, TCR CD3 inh) | PRMT1 confirm 21.5
COc1cc(/C=N/n2cc(-c3ccccc3)[nH]c2=S)cc(OC)c1O	PRMT1 FP inh 47 | PRMT1 confirm 27
C=CCNC(=S)N/N=C/c1ccc(-c2cc(Cl)ccc2Cl)o1	none
CCOc1ccc(N2C(=O)C3Sc4[nH]c(=O)sc4C(/C=C/c4ccccc4)C3C2=O)cc1 (stereo unspecified)	rCAG RNA binder 57.2, PRMT1 FP inh 26.7 | PRMT1 confirm inactive
O=S1(=O)c2c(cccc2N2CCSCC2)Oc2ccccc2CN1Cc1cn(Cc2ccc(C(F)(F)F)cc2)nn1	none (no result: HTRA1 inh, TCR CD3 inh)
Cc1ccc(O)c(/C=N/NC(=O)c2[nH]ncc2Br)c1	none
c1ccc(-c2nc(-c3ccco3)cs2)nc1	PRMT1 FP inh 50.8 | PRMT1 confirm inactive
C=CCN(CC#Cc1ccc(OC)cc1)CC=C	none (no result: HTRA1 inh, TCR CD3 inh)
O=C(O)COc1ccc(-c2nnn(CC(=O)O)n2)cc1	none
O=C(CCSc1ccc(Cl)cc1)c1cccs1	PRMT1 FP inh 48.5 | PRMT1 confirm 43.1
CC(=O)N1CCN(c2ccc(NCc3ccc(C)cc3)cc2)CC1	none
O=C(NCc1ccccc1)C(c1ccncc1)n1c(=O)c(-c2ccco2)nc2ccccc21 (stereo unspecified)	none (no result: HTRA1 inh)
Cc1[nH]n(-c2ccccc2)c(=S)c1C=NCCCN=Cc1c(C)[nH]n(-c2ccccc2)c1=S	PRMT1 FP inh 80.8 | PRMT1 confirm 44.4
CCCC(=O)N1CCC[C@]2(CC[C@@H](CCC(=O)N(CC)CC)O2)C1	none (no result: HTRA1 inh, TCR CD3 inh)
O=C(O)c1ccccc1-c1c2cc(I)c(=O)c(I)c-2oc2c(I)c(O)c(I)cc12	PRMT1 FP inh 83.0 | PRMT1 confirm 74.8
COC(=O)c1cc(N2CCN(C)CC2)nc2ccccc12	PRMT1 FP inh 82.8 | PRMT1 confirm inactive
O=C(Nc1nc(-c2ccco2)c(-c2ccco2)s1)c1ccc(F)cc1F	PRMT1 FP inh 34 | PRMT1 confirm inactive
O=C(Cc1ccc(S(=O)(=O)N2CCOCC2)s1)Nc1nc2c(s1)CCCC2	PRMT1 FP inh 29.4 | PRMT1 confirm inactive
Cc1ccc(CS(=O)(=O)c2ncc(Cl)c(C(=O)Nc3ccc(OC(F)F)cc3)n2)cc1	PRMT1 FP inh 29 | PRMT1 confirm 21
CC(=O)Nc1ccc(NC(=O)c2nc(S(=O)(=O)Cc3ccccc3)ncc2Cl)cc1	PRMT1 FP inh 30 | PRMT1 confirm 23
COC(=O)[C@@]1(Cc2ccccc2)[C@H]2C(=O)N(C)C(=O)[C@H]2[C@H]2CN=C(SCC3CC3)N21	none
